Assay results as given in ChEMBL document CHEMBL1137991, “Novel secoergoline derivatives inhibit both GABA and glutamate uptake in rat brain homogenates: synthesis, in vitro pharmacology, and modeling” (J Med Chem, 2004).

What was measured:
GABA transporter [1] = target: T1, GABA transporter (Rattus norvegicus, UniProt P31647+P23978+P31646+P48056); assay: In vitro inhibitory activity against [3H]GABA transport in rat cerebrocortical membranes; assay type: cell membranes
How it was run: (§1)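 Specific [3H]GABA (61 Ci/mmol) transport was measured at 30 °C in a native plasma membrane vesicle fraction from rat cerebral cortex. Vesicles were suspended in buffer A (Na+/K+/Ca2+/Mg2+ saline, 10 mM glucose, 0.1 mM aminooxyacetate, 20 mM HEPES, pH 7.5). Duplicates in 2–6 experiments. IC50 given as mean ± SD.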

[2] = In vitro inhibition of [3H]DASP transport through rat cerebrocortical membranes; assay type: functional, cell membranes, Membrane
How it was run: (§2)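 Rat cerebrocortical native plasma membrane vesicle fraction, final pellet in buffer A (145 mM NaCl, 5 mM KCl, 1 mM CaCl2, 1 mM MgCl2, 10 mM glucose, 0.1 mM aminooxyacetate, 2 mM NaHCO3, 20 mM HEPES, pH 7.5). Specific [3H]D-aspartate (24 Ci/mmol) transport measured at 30 °C. Duplicates in 2–6 experiments. IC50 given as mean ± SD.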

GABA transporter [3] = target: T1, GABA transporter; assay: In vitro inhibitory activity against [3H]-GABA transport in rat cerebrocortical membranes in the presence of NNC-711 (100 uM); Phase 1; assay type: cell membranes
How it was run: (§3)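 [3H]GABA (61 Ci/mmol) uptake by rat cerebrocortical membrane vesicles in buffer A, pH 7.5, at 30 °C, with 100 µM NNC-711 present. An IC50 was derived for each phase of the dose–response curve. Duplicates in 2–6 experiments, mean ± SD.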

GABA transporter [4] = target: T1, GABA transporter; assay: In vitro inhibitory activity against [3H]GABA transport in rat cerebrocortical membranes in the absence of NNC-711; Control; assay type: cell membranes; how it was run: as §1
GABA transporter [5] = target: T1, GABA transporter; assay: In vitro inhibitory activity against [3H]GABA transport in rat cerebrocortical membranes in the presence of NNC-711 (100 uM); Phase 2; assay type: cell membranes; how it was run: as §3
[6] = In vitro inhibition of [3H]DASP transport through rat cerebrocortical membranes with 100 uM TBOA; Phase 1; assay type: functional, cell membranes, Membrane
How it was run: (§4)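 [3H]D-aspartate (24 Ci/mmol) transport into rat cerebrocortical plasma membrane vesicles in HEPES-buffered saline A, pH 7.5, at 30 °C, with 100 µM DL-TBOA present. An IC50 was taken for each phase of the dose–response curve. Duplicates in 2–6 experiments, mean ± SD.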

[7] = In vitro inhibition of [3H]DASP transport through rat cerebrocortical membranes without TBOA; Control; assay type: functional, cell membranes, Membrane; how it was run: as §2
[8] = In vitro inhibition of [3H]DASP transport through rat cerebrocortical membranes with 100 uM TBOA; Phase 2; assay type: functional, cell membranes, Membrane; how it was run: as §4

Row | SMILES | IC50 (GABA transporter [1]) | IC50 [2] [µM] | also measured
1 | CCOC(=O)[C@H]1[C@H](C(=O)O)CN(C)C(C)[C@]1(O)c1ccccc1 (some centres not stated) | >> 1000 uM | > 1000 | 
2 | CCOC(=O)/C=C(\c1ccccc1)C(C)N(C)CC(=O)OCC (configuration not stated) | >> 1000 uM | > 1000 | 
3 | CCOC(=O)C1C(=O)C=C(c2ccccc2)C(C)N1C (configuration not stated) | 680 µM | 660 | 
4 | CCOC(=O)[C@@H]1CN(C)C(C)[C@](O)(c2ccccc2)[C@H]1C(=O)OCC (some centres not stated) | >> 1000 uM | > 1000 | 
5 | CCOC(=O)/C=C(/c1ccccc1)C(C)N(C)CC(=O)OCC.Cl.O=C(O)C1=CCCN(CCON=C(c2ccccc2)c2ccccc2)C1 |  |  | IC50 (GABA transporter [3]): 0.18 µM; IC50 (GABA transporter [4]): 270 µM; IC50 (GABA transporter [5]): 380 µM
6 | CCOC(=O)CN(C)C(C)C(=O)c1ccccc1.Cl (configuration not stated) | >> 1000 uM | > 1000 | 
7 | CCOC(=O)/C=C(/c1ccccc1)C(C)N(C)CC(=O)OCC.N[C@H](C(=O)O)[C@H](OCc1ccccc1)C(=O)O (configuration not stated) |  |  | IC50 [6]: 0.034 µM; IC50 [7]: 420 µM; IC50 [8]: 386 µM
8 | CCOC(=O)/C=C(/c1ccccc1)C(C)N(C)CC(=O)OCC (configuration not stated) | 270 µM | 420 | 
9 | CCOC(=O)C1C(=O)C=C(c2ccccc2)C(C)N1C.N[C@H](C(=O)O)[C@H](OCc1ccccc1)C(=O)O (configuration not stated) |  |  | IC50 [6]: 0.009 µM; IC50 [7]: 660 µM; IC50 [8]: 591 µM
10 | CCOC(=O)C1=C(c2ccccc2)C(C)N(C)CC1C(=O)OCC (configuration not stated) | >> 1000 uM | > 1000 | 
11 | CC1N(C)C[C@@H](C(=O)O)[C@H](C(=O)O)[C@@]1(O)c1ccccc1 (some centres not stated) | >> 1000 uM | > 1000 | 
12 | CCOC(=O)C1C(=O)C=C(c2ccccc2)C(C)N1C.Cl.O=C(O)C1=CCCN(CCON=C(c2ccccc2)c2ccccc2)C1 |  |  | IC50 (GABA transporter [3]): 0.0037 µM; IC50 (GABA transporter [4]): 680 µM; IC50 (GABA transporter [5]): 360 µM
13 | CCOC(=O)CNC(C)C(=O)c1ccccc1.Cl (configuration not stated) | >> 1000 uM | > 1000 | 
14 | COC(=O)/C=C(/c1ccccc1)C(C)N(C)CC(=O)OC (configuration not stated) | 1100 µM | 1100 | 
15 | COC(=O)/C=C(/c1ccccc1)C(C)N(C)CC(=O)OC.Cl.O=C(O)C1=CCCN(CCON=C(c2ccccc2)c2ccccc2)C1 |  |  | IC50 (GABA transporter [3]): 0.044 µM; IC50 (GABA transporter [4]): 1100 µM; IC50 (GABA transporter [5]): 491 µM
16 | COC(=O)/C=C(/c1ccccc1)C(C)N(C)CC(=O)OC.N[C@H](C(=O)O)[C@H](OCc1ccccc1)C(=O)O (configuration not stated) |  |  | IC50 [6]: 0.011 µM; IC50 [7]: 1100 µM; IC50 [8]: 1020 µM
17 | COC(=O)CN(C)C(C)C(=O)c1ccccc1.Cl (configuration not stated) | >> 1000 uM | > 1000 | 
18 | COC(=O)/C=C(\c1ccccc1)C(C)N(C)CC(=O)OC (configuration not stated) | >> 1000 uM | > 1000 | 
